Measured values gathered from unrelated publications.
CDK3 with cyclin E: Cyclin-dependent kinase 3, with cyclin E (CDK3, Homo sapiens, UniProt Q00526)
CDK3: Cyclin-dependent kinase 3 (CDK3, Homo sapiens, UniProt Q00526)
CDK3 with cyclin E1: Cyclin-dependent kinase 3, with cyclin E1 (CDK3, Homo sapiens, UniProt Q00526)
CDK3 with cyclin E2: Cyclin-dependent kinase 3, with cyclin E2 (CDK3, Homo sapiens, UniProt Q00526)

CNC(=O)c1cc(Oc2ccc(NC(=O)Nc3ccc(Cl)c(C(F)(F)F)c3)cc2)ccn1 — inhibition (CDK3 with cyclin E; enzyme activity, inhibitor; 0.3 µM): -6%
Cc1cc(NC(=O)c2cccc(S(F)(F)(F)(F)F)c2)cc(-n2ccn3nc(-c4cccnc4)cc23)c1 — remaining binding (CDK3; cell-free assay, competition with immobilised ligand; 1 µM): 100%
CS(=O)(=O)Nc1cccc(-c2csc(NC(=O)CSc3nc4nccnc4c(=O)n3CCc3ccccc3)n2)c1 — inhibition (CDK3 with cyclin E1; enzyme activity, inhibitor; 10 µM): 2%
O=C1Nc2ccc(Cl)cc2C1=Cc1cc(Cl)c(O)c(Cl)c1 — remaining signal (CDK3 with cyclin E; cell-free assay; 0.5 µM): 85.4%
CC(C)(C)c1nc2c(s1)c1nc(N)ncc1c1ccc(NS(=O)(=O)c3c(F)cccc3F)c(F)c12 — remaining activity (CDK3 with cyclin E1; enzyme activity, inhibitor, radiometric; 1 µM): 98%
Cc1cnc(NC2CCOCC2)nc1-n1cnc(C(=O)NC(CN)c2cc(F)cc(Cl)c2)c1 (centres unmarked) — remaining activity (CDK3 with cyclin E; enzyme activity, inhibitor, radiometric; 1 µM): 5%
Cc1ccc(NC(=O)c2ccc(C)c(C(F)(F)F)c2)cc1C#Cc1nn(C2CCC(O)CC2)c2ncnc(N)c12 (centres unmarked) — remaining signal (CDK3 with cyclin E; cell-free assay; 10 µM): 93%
Cc1nccc(COC(=O)N2C[C@@H]3[C@@H](CNC(=O)c4ccc5[nH]nnc5c4)[C@@H]3C2)n1 — remaining binding (CDK3; cell-free assay, competition with immobilised ligand; 1 µM): 97%
Cc1ccc(C(=O)Nc2ccc(CN3CCN(C)CC3)c(C(F)(F)F)c2)cc1C#Cc1cnc2cccnn12 — remaining activity (CDK3; enzyme activity, inhibitor; 23.5 nM): 95%
CS(=O)(=O)NCC[C@H](NC(=O)c1cncc2c1cnn2-c1ccc(F)cc1)c1ccnc(S(C)(=O)=O)c1 — remaining binding (CDK3; cell-free assay, competition with immobilised ligand; 1 µM): 100%
O=C(Nc1cnn(-c2csc(C(=O)NC3COC3)c2)c1)Nc1ccccc1Cl — remaining activity (CDK3 with cyclin E2; enzyme activity, inhibitor; 5 µM): 95.8%
Cc1cc(NC(=O)c2cccc3cc(-c4cccc5[nH]nc(N)c45)ccc23)ccc1F — activity vs control (CDK3 with cyclin E; enzyme activity, inhibitor; 0.1 µM): 96%
Cc1sc(C(=O)NC2COC2)cc1-n1cc(NC(=O)Nc2c(F)cccc2Cl)cn1 — remaining activity (CDK3 with cyclin E; enzyme activity, inhibitor; 10 µM): 91.2%
Cc1ccc(Nc2nccc(N(C)c3ccc4c(C)n(C)nc4c3)n2)cc1S(N)(=O)=O — inhibition (CDK3 with cyclin E; enzyme activity, inhibitor; 0.3 µM): -4%
Cc1ccc(C(=O)NCc2ccsc2)cc1C#Cc1cn(C(C)C)c2ncnc(N)c12 — activity vs control (CDK3 with cyclin E; enzyme activity, inhibitor; 1 µM): 98%
Cc1cc(-n2nc(Cc3cc(F)cc(C(F)(F)F)c3)nc2C)ccc1C(N)=O — remaining binding (CDK3; cell-free assay, competition with immobilised ligand; 1 µM): 100%
N#CCCc1ccc2c(c1)-c1[nH]c3ccc([N+](=O)[O-])cc3c1CC(=O)N2 — remaining signal (CDK3 with cyclin E; cell-free assay; 0.5 µM): 39.7%
O=C(NCc1ncc(C(F)(F)F)cc1Cl)c1ccc2c(c1)C1(CCS(=O)(=O)CC1)[C@@H](C1CC1)N2S(=O)(=O)c1ccc(F)cc1 — remaining binding (CDK3; cell-free assay, competition with immobilised ligand; 1 µM): 41%
Cc1ccc(-n2nc(C(C)(C)C)cc2NC(=O)Nc2ccc(OCCN3CCOCC3)c3ccccc23)cc1 — inhibition (CDK3 with cyclin E; enzyme activity, inhibitor; 10 µM): -10%
Cc1nc(C2CCN(C(=O)c3ccc(OC(F)(F)F)cc3N)CC2)c2ncc(N3CCN(C)CC3)cc2n1 — remaining binding (CDK3; cell-free assay, competition with immobilised ligand; 1 µM): 100%
CCN(CC)CCNC(=O)c1c(C)[nH]c(/C=C2\C(=O)Nc3ccc(F)cc32)c1C — inhibition (CDK3 with cyclin E; enzyme activity, inhibitor; 10 µM): 41%
COc1cccc(CNC(=O)c2nc3scc(COCc4ccc(C(=O)O)cc4)c3c(=O)[nH]2)c1 — remaining binding (CDK3; cell-free assay, competition with immobilised ligand; 1 µM): 100%
O=C(Nc1cnn(-c2csc(C(=O)NC3COC3)c2)c1)Nc1c(F)cccc1Cl — remaining activity (CDK3 with cyclin E2; enzyme activity, inhibitor; 5 µM): 109%
